Data as given in ChEMBL document CHEMBL1687925, “Structure-activity relationships of cycloalkylamide derivatives as inhibitors of the soluble epoxide hydrolase” (J Med Chem, 2011).
In brackets after ≈: the same amount, converted by molar mass.

Assays:
[1] = Inhibition of human soluble epoxide […] using fluorescent CMNPC as substrate after 10 mins by fluorometric assay
In short: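 Recombinant human sEH, expressed in Sf9 cells via baculovirus with a His tag that was later removed, purified by metal-affinity and anion-exchange chromatography. Enzyme at 1 nM final, preincubated with inhibitor 10 min at 30 °C in 25 mM Bis-Tris/HCl pH 7.0. CMNPC then added at 5 μM. 6-Methoxy-2-naphthaldehyde fluorescence (ex 330/em 465 nm) followed for 10 min. IC50 by regression of at least six points; mean of three runs.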

[2] = Aqueous solubility of the compound in […] phosphate buffer at pH 7.4 relative to AUDA; assay type: physicochemical
[3] = Aqueous solubility of the compound in […] phosphate buffer at pH 7.4; assay type: physicochemical
In short: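 Light-scattering method at 25± 1.5 °C. Compound in DMSO was added at varying concentrations to 0.1 M sodium phosphate, pH 7.4, at 5:95 (v/v) DMSO:buffer. Insolubility was read as the rise in turbidity, measured as optical density at 650 nm.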

| IC50 [1] [nM] | fold change (FC) [2] | solubility [3] [µM] | Structure (SMILES) |
| --- | --- | --- | --- |
| > 1000 |  |  | O=C(NCc1ccccc1)C12CC3CC(CC(C3)C1)C2 |
| > 1000 |  |  | O=C(NCCCc1ccccc1)C1CC1 |
| > 1000 |  |  | O=C(NCCCc1ccccc1)C1CCCC1 |
| 235 |  |  | O=C(NCCCc1ccccc1)C1CCCCC1 |
| 222 |  |  | O=C(NCCCc1ccccc1)C1CC=CCC1 (stereo unspecified) |
| 64 |  |  | O=C(NCCCc1ccccc1)C1CCC(C(F)(F)F)CC1 (stereo unspecified) |
| 58 |  |  | CC(C)(C)C1CCC(C(=O)NCCCc2ccccc2)CC1 (stereo unspecified) |
| > 1000 |  |  | O=C(NCCCc1ccccc1)C1CCC(O)CC1 (stereo unspecified) |
| > 1000 |  |  | O=C1CCC(C(=O)NCCCc2ccccc2)CC1 |
| 243 |  |  | O=C(NCCCc1ccccc1)C1CCC(CO)CC1 (stereo unspecified) |
| > 1000 |  |  | O=C(NCCCc1ccccc1)C1CCCO1 (stereo unspecified) |
| > 1000 |  |  | O=C(NCCCc1ccccc1)C1CCOCC1 |
| 78 |  |  | COC(=O)C1CCC(C(=O)NCCCc2ccccc2)CC1 (stereo unspecified) |
| > 1000 |  |  | O=C(O)C1CCC(C(=O)NCCCc2ccccc2)CC1 (stereo unspecified) |
| > 1000 |  |  | COC(=O)C1CCCCC1C(=O)NCCCc1ccccc1 (stereo unspecified) |
| > 1000 |  |  | COC(=O)C1C2C=CC(C2)C1C(=O)NCCCc1ccccc1 (stereo unspecified) |
| 41 |  |  | O=C(NCCCc1ccccc1)C12CC3CC(CC(C3)C1)C2 |

| IC50 [1] [nM] | fold change (FC) [2] | solubility [3] [µM] | Structure (SMILES) |
| --- | --- | --- | --- |
| 15 |  |  | O=C(NCCCc1ccccc1)C1CCc2ccccc2C1 (stereo unspecified) |
| > 1000 |  |  | O=C(NCCCc1ccccc1)C1(c2ccccc2)CC1 |
| > 1000 |  |  | O=C(NCCCc1ccccc1)C1(c2ccccc2)CCCC1 |
| 230 |  |  | O=C(NCCc1ccccc1)C12CC3CC(CC(C3)C1)C2 |
| 180 |  |  | O=C(NCCCCc1ccccc1)C12CC3CC(CC(C3)C1)C2 |
| 101 |  |  | CCOC(=O)c1ccc(NC(=O)C23CC4CC(CC(C4)C2)C3)cc1 |
| > 1000 |  |  | COc1ccc(NC(=O)C23CC4CC(CC(C4)C2)C3)cc1 |
| 9.1 | 2 | 125 (≈ 40.9 µg/mL) | COC(=O)c1ccc(CNC(=O)C23CC4CC(CC(C4)C2)C3)cc1 |
| 230 |  |  | COC(=O)c1ccc(CCNC(=O)C23CC4CC(CC(C4)C2)C3)cc1 |
| 65 |  |  | COC(=O)c1ccc2cc(NC(=O)C34CC5CC(CC(C5)C3)C4)ccc2c1 |
| 2.1 | 2 | 125 (≈ 40.4 µg/mL) | COC(=O)c1ccc(CNC(=O)C2CCc3ccccc3C2)cc1 (stereo unspecified) |
| 6.6 |  | 31 (≈ 9.9 µg/mL) | COC(=O)c1ccc(CNC(=O)c2ccc3ccccc3c2)cc1 |
| 1.8 |  | 31 (≈ 10.4 µg/mL) | COC(=O)c1ccc(CNC(=O)c2ccc3cc(O)ccc3c2)cc1 |
| 2.4 |  | 15 (≈ 5.24 µg/mL) | COC(=O)c1ccc(CNC(=O)c2ccc3cc(OC)ccc3c2)cc1 |
| 723 |  |  | CN(CCCc1ccccc1)C(=O)C12CC3CC(CC(C3)C1)C2 |
|  |  | 63 (≈ 24.7 µg/mL) | O=C(O)CCCCCCCCCCCNC(=O)NC12CC3CC(CC(C3)C1)C2 |
| 288 |  |  | O=C(NCCCc1ccccc1)[C@@H]1C[C@H]1c1ccccc1 (relative stereo) |
